SMILES strings stand for the structures. Active and inactive are the calls of the source. No cut-off for these calls is given here.

Test [1] is filed under the species Homo sapiens. As to the kind of experiment: Selectivity index, ratio of IC50 for inhibition of human constitutive 20S proteasome beta 5 chymotrypsin-like activity to IC50 for inhibition of human 20S immunoproteasome beta 5 chymotrypsin-like activity.
The target in test [2] is T1, Proteasome Macropain subunit MB1 (Homo sapiens, UniProt P28074).
T1 sequence (P28074 whole entry): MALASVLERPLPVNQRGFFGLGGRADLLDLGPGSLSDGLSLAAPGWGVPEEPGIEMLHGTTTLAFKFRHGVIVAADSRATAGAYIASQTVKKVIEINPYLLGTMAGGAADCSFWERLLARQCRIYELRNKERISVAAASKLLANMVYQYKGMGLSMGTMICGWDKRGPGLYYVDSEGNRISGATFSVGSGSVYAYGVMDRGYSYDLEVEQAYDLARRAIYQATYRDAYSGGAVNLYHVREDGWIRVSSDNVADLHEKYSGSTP
As to the kind of experiment: Inhibition of human constitutive 20S proteasome beta 5 chymotrypsin-like activity. Put shortly:
(§1)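 Purified human proteasomes were used in a 96-well format assay: immunoproteasome i-20S from PBMC and constitutive c-20S from red blood cells. The readout was fluorogenic AMC peptide substrate cleavage on a plate reader, and IC50 values were determined from it.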

Test [3] addresses T2, Proteasome subunit beta type-8 (Homo sapiens, UniProt P28062).
T2 sequence (P28062 whole entry): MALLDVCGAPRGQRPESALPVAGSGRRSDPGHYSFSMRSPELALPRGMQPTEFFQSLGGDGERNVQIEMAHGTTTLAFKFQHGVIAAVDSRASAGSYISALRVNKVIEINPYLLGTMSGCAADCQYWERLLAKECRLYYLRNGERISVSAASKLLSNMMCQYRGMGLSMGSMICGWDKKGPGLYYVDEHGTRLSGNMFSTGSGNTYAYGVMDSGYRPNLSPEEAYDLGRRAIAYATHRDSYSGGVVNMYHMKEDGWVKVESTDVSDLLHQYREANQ
As to the kind of experiment: Inhibition of human 20S immunoproteasome beta 5 chymotrypsin-like activity. Put shortly: as §1

For test [4], the target named is Procathepsin L (Homo sapiens) (UniProt P07711). Briefly: Inhibition of cathepsin L (unknown origin) at 11.1 to 100 uM. Conditions: dose 11.1-100 µM.
Test [5] deals with proteasome subunit beta type-7, β2c, PSMB7 (Homo sapiens) (UniProt Q99436). Briefly: Inhibition of human 20S constitutive proteasome beta 2 at 33.3 uM relative to control.
Test [6] in a line: Inhibition of anti-CD3 antibody-stimulated T cell proliferation in human PBMCs. It counts as functional, tissue-based. Conditions: PBMC.
Test [7] concerns the target T3, Proteasome subunit beta type-9 (Homo sapiens) (UniProt P28065).
T3 sequence (whole entry): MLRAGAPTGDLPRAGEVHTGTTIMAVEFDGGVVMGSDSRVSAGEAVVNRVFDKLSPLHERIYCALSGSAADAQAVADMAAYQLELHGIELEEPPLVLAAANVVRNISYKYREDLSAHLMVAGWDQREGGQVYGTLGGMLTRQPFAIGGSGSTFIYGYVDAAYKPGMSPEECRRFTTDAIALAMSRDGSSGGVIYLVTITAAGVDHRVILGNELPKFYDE
Briefly: Inhibition of human 20S immunoproteasome beta 1 at 33.3 uM relative to control.

The species named for test [8] is Homo sapiens. As to the kind of experiment: Inhibition of alpha-chymotrypsin (unknown origin) at 11.1 to 100 uM. Conditions: dose 11.1-100 µM.
The target of test [9] is T4, Proteasome subunit beta type-10 (Homo sapiens) (UniProt P40306).
T4 sequence (whole entry): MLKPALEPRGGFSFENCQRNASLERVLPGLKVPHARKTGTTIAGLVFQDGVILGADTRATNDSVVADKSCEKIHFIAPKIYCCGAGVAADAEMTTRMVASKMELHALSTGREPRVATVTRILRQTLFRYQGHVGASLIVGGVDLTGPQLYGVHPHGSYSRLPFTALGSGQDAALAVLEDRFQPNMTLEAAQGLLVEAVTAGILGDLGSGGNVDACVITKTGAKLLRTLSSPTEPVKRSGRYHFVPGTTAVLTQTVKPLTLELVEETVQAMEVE
As to the kind of experiment: Inhibition of human 20S immunoproteasome beta 2 at 33.3 uM relative to control.

In test [10] the target is proteasome subunit beta type-6, β1c, PSMB6 (Homo sapiens) (UniProt P28072). Briefly: Inhibition of human 20S constitutive proteasome beta 1 at 33.3 uM relative to control.
In test [11] the target is Trypsin (Homo sapiens) (UniProt P07477+P07478+P35030). Briefly: Inhibition of trypsin (unknown origin) at 11.1 to 100 uM. Conditions: dose 11.1-100 µM.
The target of test [12] is T2, Proteasome subunit beta type-8. Briefly: Inhibition of human 20S immunoproteasome beta 5 chymotrypsin-like activity in human KARPAS-1106P cells incubated for 2 hrs by proteasome-Glo assay. It is filed as cell-based.

Procathepsin L (Homo sapiens), sequence (P07711 114-333 limits assumed): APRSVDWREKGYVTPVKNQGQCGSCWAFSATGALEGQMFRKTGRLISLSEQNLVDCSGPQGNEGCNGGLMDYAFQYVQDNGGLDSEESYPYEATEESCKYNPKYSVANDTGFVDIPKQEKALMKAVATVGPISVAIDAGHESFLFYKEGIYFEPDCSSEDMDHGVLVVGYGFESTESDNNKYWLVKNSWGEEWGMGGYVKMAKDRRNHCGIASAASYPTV
proteasome subunit beta type-6, β1c, PSMB6 (Homo sapiens), sequence (P28072 whole entry, looked up): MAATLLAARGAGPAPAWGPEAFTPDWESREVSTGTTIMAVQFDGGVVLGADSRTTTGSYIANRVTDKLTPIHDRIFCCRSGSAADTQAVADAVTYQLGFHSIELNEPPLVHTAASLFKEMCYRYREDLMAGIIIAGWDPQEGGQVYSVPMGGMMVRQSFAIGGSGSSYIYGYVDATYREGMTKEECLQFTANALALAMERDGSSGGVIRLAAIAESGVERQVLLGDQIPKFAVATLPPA
proteasome subunit beta type-7, β2c, PSMB7 (Homo sapiens), sequence (Q99436 whole entry, looked up): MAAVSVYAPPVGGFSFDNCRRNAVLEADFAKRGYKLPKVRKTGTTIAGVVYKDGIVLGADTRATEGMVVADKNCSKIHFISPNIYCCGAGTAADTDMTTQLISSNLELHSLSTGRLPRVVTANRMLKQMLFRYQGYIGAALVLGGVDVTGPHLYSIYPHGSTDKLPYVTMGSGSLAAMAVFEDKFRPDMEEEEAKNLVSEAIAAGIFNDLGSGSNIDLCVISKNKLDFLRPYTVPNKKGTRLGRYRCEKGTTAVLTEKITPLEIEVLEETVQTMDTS

Regarding `COC[C@H](NC(=O)[C@H](CC(=O)NOC(C)(C)C)NC(=O)CCc1ccccc1)C(=O)NCc1cccc(OC)c1`, the Ratio IC50 in [1] is 7. Also, the IC50 in test [2] came to 101 nM; in [3], 14.4 nM.

Consider `COC[C@H](NC(=O)[C@H](CC(=O)N1CCC1)NC(=O)CCc1ccccc1)C(=O)NCc1cccc2ccccc12`, for which, in test [1], the Ratio IC50 was greater than 7. Besides, the IC50 in test [2] was greater than 100000 nM.

As to `C[C@H](NC(=O)[C@H](CC(=O)NOC(C)(C)C)NC(=O)CCc1ccccc1)C(=O)NCc1ccnc2ccccc12`, in test [1], the Ratio IC50 came out at 23. The IC50 in test [2] was found to be 59000 nM; in test [3] it was 2620 nM.

With `CCN(CC)C(=O)C[C@H](NC(=O)CCc1ccccc1)C(=O)N[C@@H](COC)C(=O)NCc1cccc2ccccc12`, the Ratio IC50 in test [1] turned out to be 8.

As for `Cc1ccc(S(=O)(=O)N[C@@H](CCC(=O)NC(C)(C)C)C(=O)N[C@@H](C)C(=O)NCc2ccc(F)c3ccccc23)cc1`, the inhibition result in test [4], in [8] and in test [11] was “inactive” each time. The inhibition in test [5], in test [7], in test [9] and in test [10] was less than 50% throughout. Besides, the half-maximal effective concentration (EC50) in test [6] is 39 nM.

In the case of `NC(=O)C[C@H](NC(=O)CCc1ccccc1)C(=O)N[C@@H](Cc1ccc(F)cc1)C(=O)NCc1cccc2ccccc12`, in test [1], the Ratio IC50 is greater than 2.8. The 50% inhibitory concentration (IC50) in [2] is greater than 100000 nM.

For the compound `COC[C@H](NC(=O)CCc1ccccc1)C(=O)N[C@@H](C)C(=O)NCc1cccc2ccccc12`, the Ratio IC50 in [1] was greater than 5. Also, the IC50 in test [2] is greater than 100000 nM; in test [3] it was 21700 nM.

For the compound `COC[C@H](NC(=O)[C@H](CC(=O)NC(C)(C)C)NC(=O)CCc1ccccc1)C(=O)NCc1cccc2ccccc12`, the Ratio IC50 in [1] was determined as 71.

Regarding `COC[C@H](NC(=O)[C@H](CC(=O)N1CCCCC1)NC(=O)CCc1ccccc1)C(=O)NCc1cccc2ccccc12`, the Ratio IC50 in test [1] was found to be 58.

Consider `Cc1cc(C(=O)N[C@@H](CCC(=O)NC(C)(C)C)C(=O)N[C@@H](C)C(=O)NCc2ccc(F)c3ccccc23)no1`, for which the inhibition entry in [4], in test [8] and in [11] was “inactive” each time. The inhibition in test [5], in test [7], in test [9] and in test [10] was less than 50% throughout. Moreover, in test [6], the midpoint of the response, the EC50, lay at 73 nM.

As to `C[C@H](NC(=O)[C@H](CCC(=O)NC(C)(C)C)NC(=O)CCc1ccccc1)C(=O)NCc1ccc(F)c2ccccc12`, the inhibition entry in test [4], in test [8] and in test [11] was “inactive” in each case. Further, the inhibition in test [5], in [7], in [9] and in test [10] was less than 50% each time. The compound also returned a 50% effective concentration (EC50) in test [6] of 44 nM. Also, the results for the IC50 in test [12] and in [3] were 39 nM and 1.6 nM, respectively.

Consider `COC[C@H](NC(=O)[C@H](CC(=O)N(C)C)NC(=O)CCc1ccccc1)C(=O)NCc1cccc2ccccc12`, for which the Ratio IC50 in test [1] is greater than 9. The same compound showed an IC50 in [2] greater than 100000 nM.

For the compound `COC[C@H](NC(=O)[C@H](CC(=O)NC(C)(C)C)NC(=O)c1cc(C)on1)C(=O)NCc1cccc2ccccc12`, the Ratio IC50 in test [1] stood at 274.

Take `COC[C@H](NC(=O)[C@H](CC(=O)NC(C)(C)C)NS(=O)(=O)c1ccc(C)cc1)C(=O)NCc1ccc(F)c2ccccc12`: the inhibition result in [4], in test [8] and in [11] was “inactive” in each case. The inhibition in [5], in test [7], in test [9] and in [10] was less than 50% each time. For the same compound, in test [6], it took 73 nM to reach a half-maximal effect (EC50).

With `COC[C@H](NC(=O)[C@H](CC(=O)NOC(C)(C)C)NC(=O)CCc1ccccc1)C(=O)NCc1cccc2cccnc12`, in test [1], the Ratio IC50 is 12. Further, the concentration for half-maximal inhibition (IC50) in test [2] is 1040 nM; in [3] it was 83.7 nM.

For the compound `C[C@H](NC(=O)[C@H](CC(=O)NC(C)(C)C)NC(=O)C(=O)c1c[nH]c2ccccc12)C(=O)NCc1cccc2ccccc12`, the inhibition entry in test [4] and in [8] was “Active” throughout. Further, the inhibition in test [5], in test [7], in test [9] and in test [10] was less than 50% throughout. This compound displayed an EC50 in test [6] of 21 nM. Further, in [11], the inhibition result is “inactive”.

Regarding `COC[C@H](NC(=O)[C@H](CC(=O)NOC(C)(C)C)NC(=O)CCc1ccccc1)C(=O)NCc1cccc2c1NCCC2`, the Ratio IC50 in [1] came to 54. Also, the concentration for half-maximal inhibition (IC50) in test [2] amounted to 27200 nM; in test [3] it was 501 nM.

With `COC[C@H](NC(=O)[C@H](CCC(=O)NC(C)(C)C)NS(=O)(=O)c1ccc(C)cc1)C(=O)NCc1ccc(F)c2ccccc12`, the inhibition result in test [4], in [8] and in test [11] was “inactive” throughout. Moreover, the inhibition in test [5], in test [7], in test [9] and in [10] was less than 50% each time. The EC50 in [6] was 18 nM.

As for `C[C@H](NC(=O)[C@H](CC(=O)NOC(C)(C)C)NC(=O)CCc1ccccc1)C(=O)NCc1cccc2ncccc12`, the Ratio IC50 in test [1] was determined as 11. In addition, the IC50 in [2] turned out to be 12700 nM; in test [3], 1160 nM.

For `COC[C@H](NC(=O)[C@H](CC(=O)NOC(C)(C)C)NC(=O)CCc1ccccc1)C(=O)NCc1cccc(OC)c1OC`, the Ratio IC50 in [1] is 2. The IC50 in test [2] worked out at 980 nM; in [3] it was 479 nM.

For `C[C@H](NC(=O)[C@H](CC(=O)NOC(C)(C)C)NC(=O)CCc1ccccc1)C(=O)NCc1cccc2[nH]ccc12`, the Ratio IC50 in [1] was 6. Further, the IC50 in [2] was determined as 170 nM; in test [3], 28.4 nM.

For the compound `COC[C@H](NC(=O)[C@H](CC(=O)N1CCCC1)NC(=O)CCc1ccccc1)C(=O)NCc1cccc2ccccc12`, the Ratio IC50 in test [1] stood at 28.

For the origin of these results see ChEMBL document CHEMBL4699588, “Structure-Activity Relationships of Noncovalent Immunoproteasome β5i-Selective Dipeptides” (J Med Chem, 2020).
